In ChEMBL document CHEMBL1142652, “5-(2-aminoethyl)dibenzo[c,h][1,6]naphthyridin-6-ones: variation of n-alkyl substituents modulates sensitivity to efflux transporters associated with multidrug resistance” (J Med Chem, 2005):

Assays:
P388 = assay: Inhibitory concentration against P388 cell line in mouse leukemia was determine; type: functional, cell-based
In short: (§1)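 MTT microtiter tetrazolium assay. Cells exposed continuously for 4 days to varying drug concentrations, MTT read at the end of day 4. An untreated control ran in each assay. IC50 taken; each assay done at least twice in six replicate wells. Sources: RPMI 8402 human lymphoblasts and CPT-resistant CPT-K5; P388 mouse leukemia and CPT-resistant TOP1-deficient P388/CPT45; KB3-1 with KBV-1 (MDR1) and KBH5.0 (BCRP, selected stepwise against Hoechst 33342).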

RPMI 8402 [1] = assay: Inhibitory concentration against lymphoblast RPMI 8402 cell line was determined; type: functional, cell-based; settings: Homo sapiens; in short: as §1
RPMI 8402 [2] = assay: Cytotoxicity against camptothecin-resistant RPMI 8402; type: functional, cell-based; settings: Homo sapiens; in short: as §1
[3] = Inhibitory concentration against KB/V-1 cells overexpress MDR1; type: functional, cell-based; settings: Homo sapiens; in short: as §1
[4] = Inhibitory concentration against camptothecin-resistant variant of P388 cell line was determined; type: functional, cell-based, Mus musculus; in short: as §1
KB 3-1 [5] = assay: Inhibitory concentration against KB3-1 cell line was determined; type: functional, cell-based; settings: Homo sapiens; in short: as §1
KB 3-1 [6] = assay: Inhibitory concentration against KBH5.0 cells overexpress BCRP; type: functional, cell-based; settings: Homo sapiens, KBH5.0 cell; in short: as §1
[7] = target: T1, DNA topoisomerase 1 (Homo sapiens) (UniProt P11387); assay: Relative topoisomerase I-mediated plasmid DNA cleavage compared to topotecan; type: functional
T1 sequence (whole entry): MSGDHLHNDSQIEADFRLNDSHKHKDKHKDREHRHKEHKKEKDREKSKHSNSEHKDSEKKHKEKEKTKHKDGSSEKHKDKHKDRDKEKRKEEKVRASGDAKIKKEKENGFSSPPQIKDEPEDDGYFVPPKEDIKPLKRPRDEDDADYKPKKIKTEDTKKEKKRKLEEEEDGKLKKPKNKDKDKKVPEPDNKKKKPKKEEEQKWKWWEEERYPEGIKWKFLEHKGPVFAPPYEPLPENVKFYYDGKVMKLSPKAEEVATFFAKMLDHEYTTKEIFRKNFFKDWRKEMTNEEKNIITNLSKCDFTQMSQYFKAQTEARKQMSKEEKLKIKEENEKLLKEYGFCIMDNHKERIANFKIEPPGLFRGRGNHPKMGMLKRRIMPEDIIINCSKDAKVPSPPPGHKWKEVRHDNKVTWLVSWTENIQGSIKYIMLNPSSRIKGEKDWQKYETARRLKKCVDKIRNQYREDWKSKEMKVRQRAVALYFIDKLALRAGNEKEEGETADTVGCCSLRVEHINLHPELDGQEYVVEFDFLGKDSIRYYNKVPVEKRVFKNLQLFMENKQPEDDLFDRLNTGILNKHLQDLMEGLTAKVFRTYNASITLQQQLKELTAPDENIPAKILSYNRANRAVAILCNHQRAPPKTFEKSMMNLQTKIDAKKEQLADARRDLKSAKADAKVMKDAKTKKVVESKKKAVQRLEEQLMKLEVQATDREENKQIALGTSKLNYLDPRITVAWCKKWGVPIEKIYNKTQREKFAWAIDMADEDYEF
In short: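 Recombinant human topoisomerase I (T7-expressed in E. coli as a fusion protein). End-labeled plasmid YepG, CsCl-purified, incubated with drug and enzyme 30 min at 37 °C. Gel autoradiograms, typically 24 h exposure. Value is REC: concentration relative to topotecan (set at 1.0) that gives the same cleavage.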

Row | SMILES | IC50 (P388) [nM] | IC50 (RPMI 8402 [1]) [nM] | IC50 (RPMI 8402 [2]) [nM] | IC50 [3] [nM] | IC50 [4] [nM] | IC50 (KB 3-1 [5]) [nM] | IC50 (KB 3-1 [6]) [nM] | Activity [7]
1 | COc1cc2c(=O)n(CCN3CCNCC3)c3c4cc5c(cc4ncc3c2cc1OC)OCO5 | 60 | 90 | 2700 | 1900 | 300 | 100 | 530 | 4.3
2 | CCN(CC)CCn1c(=O)c2cc(OC)c(OC)cc2c2cnc3cc4c(cc3c21)OCO4 | 4 | 6 | 850 | 15 | 150 | 4 | 5 | 1.4
3 | CCN(CCn1c(=O)c2cc(OC)c(OC)cc2c2cnc3cc4c(cc3c21)OCO4)Cc1ccccc1 | 50 | 77 | 7500 | 400 | 360 | 180 | 330 | 12.3
4 | COc1cc2c(=O)n(CCNC(C)(C)C)c3c4cc5c(cc4ncc3c2cc1OC)OCO5 | 2 | 2 | 220 | 16 | 37 | 3 | 6 | 0.1
5 | COc1cc2c(=O)n(CCN3CCCCC3)c3c4cc5c(cc4ncc3c2cc1OC)OCO5 | 6 | 7 | 400 | 13 | 50 | 4 | 9 | 0.6
6 | CCNCCn1c(=O)c2cc(OC)c(OC)cc2c2cnc3cc4c(cc3c21)OCO4 | 0.7 | 2 | 170 | 16 | 30 | 1 | 5 | 0.1
7 | CC[C@@]1(O)C(=O)OCc2c1cc1n(c2=O)Cc2cc3c(CN(C)C)c(O)ccc3nc2-1 [TOPOTECAN] | – | 21 | > 10000 | – | > 10000 | – | 440 | –
8 | COc1cc2c(=O)n(CCN(C)C(C)C)c3c4cc5c(cc4ncc3c2cc1OC)OCO5 | 6 | 8 | 630 | 3 | 71 | 3 | 4 | 0.03
9 | COc1cc2c(=O)n(CCN)c3c4cc5c(cc4ncc3c2cc1OC)OCO5 | 3 | 4 | 250 | 15 | 27 | 5 | 12 | 0.02
10 | COc1cc2c(=O)n(CCN(Cc3ccccc3)C(C)(C)C)c3c4cc5c(cc4ncc3c2cc1OC)OCO5 | 200 | 850 | 5750 | 2500 | 1850 | 190 | 500 | > 1000
11 | COc1cc2c(=O)n(CCN(Cc3ccccc3)Cc3ccccc3)c3c4cc5c(cc4ncc3c2cc1OC)OCO5 | 250 | 380 | 1950 | 360 | 500 | 300 | 300 | 15
12 | COc1cc2c(=O)n(CCN3CCC(C)CC3)c3c4cc5c(cc4ncc3c2cc1OC)OCO5 | 14 | 30 | 450 | 50 | 190 | 30 | 40 | > 100
13 | COc1cc2c(=O)n(CCN(C)C)c3c4cc5c(cc4ncc3c2cc1OC)OCO5 | – | – | – | – | 230 | – | 6 | 0.3
14 | CCN(CCn1c(=O)c2cc(OC)c(OC)cc2c2cnc3cc4c(cc3c21)OCO4)C(C)C | 4 | 5 | 310 | 21 | 120 | 3 | 8 | 0.17
15 | COc1cc2c(=O)n(CCNCc3ccccc3)c3c4cc5c(cc4ncc3c2cc1OC)OCO5 | 16 | 16 | 280 | 35 | 180 | 6 | 10 | 0.5
16 | COc1cc2c(=O)n(CCNC(C)C)c3c4cc5c(cc4ncc3c2cc1OC)OCO5 | 1 | 3 | 180 | 5 | 30 | 5 | 6 | 0.3
17 | COc1cc2c(=O)n(CCN(Cc3ccccc3)C(C)C)c3c4cc5c(cc4ncc3c2cc1OC)OCO5 | 230 | 300 | 5900 | 4000 | 650 | 800 | 500 | 7.4
18 | COc1cc2c(=O)n(CCN(C(C)C)C(C)C)c3c4cc5c(cc4ncc3c2cc1OC)OCO5 | 6 | 8 | 600 | 40 | 200 | 5 | 40 | 4.7
19 | CNCCn1c(=O)c2cc(OC)c(OC)cc2c2cnc3cc4c(cc3c21)OCO4 [GENZ-644282] | 0.3 | 0.3 | 250 | 22 | 70 | 0.4 | 0.5 | 0.1 µM
20 | COc1cc2c(=O)n(CCN3CCCC3)c3c4cc5c(cc4ncc3c2cc1OC)OCO5 | 6 | 3 | 390 | 8 | 60 | 3 | 4 | 0.3
21 | COc1cc2c(=O)n(CCN3CCN(Cc4ccccc4)CC3)c3c4cc5c(cc4ncc3c2cc1OC)OCO5 | 250 | 400 | 700 | 700 | 200 | 500 | 750 | 1000
22 | COc1cc2c(=O)n(CCN(C)Cc3ccccc3)c3c4cc5c(cc4ncc3c2cc1OC)OCO5 | 38 | 53 | 2000 | 300 | 450 | 50 | 150 | 15.8
23 | COc1cc2c(=O)n(CCN3CCN(C)CC3)c3c4cc5c(cc4ncc3c2cc1OC)OCO5 | 230 | 300 | 5900 | 2500 | 650 | 500 | 400 | 1000
